According to publication PMC9996623 (ACS Omega, 2023):

Key:
[1] = target: HIV-1 integrase (Human immunodeficiency virus type 1 group M subtype B, UniProt P04585); experiment: HIV-1 integrase strand transfer; assay type: biochemical; settings: for inhibition at 10 µM: read-out: %ST inhibition (percentage inhibition of strand transfer activity of integrase enzyme), 10 μM dose, WT (wild-type) integrase; for fold increase in %ST inhibition compared to 10a: versus 10a
[2] = system: TZM-bl cells; experiment: MTT cytotoxicity assay on TZM-bl cells; assay type: cell-based; settings: IC50 values at 48 h, 3.125 to 200 μM
Method in brief: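 Medium with compound removed; MTT reagent (5 mg/mL) added for 4 h; formazan dissolved in DMSO with shaking; absorbance read at 570 nm against a 630 nm reference. Percent viability plotted versus concentration.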

SMILES	inhibition at 10 µM [1]	also measured
Cn1cc(-c2ccccc2)c2ccc(Cl)nc21 [10a, 6-Chloro-1-methyl-3-phenyl-1H-pyrrolo[2,3-b]pyridine]	14%	
Cc1ccc(-c2cn(C)c3nc(Cl)ccc23)cc1 [10b, 6-Chloro-1-methyl-3-(p-tolyl)-1H-pyrrolo[2,3-b]pyridine]	41%	fold increase in %ST inhibition compared to 10a ([1]; 10 μM dose): ~3 fold
Cc1cccc(-c2cn(C)c3nc(Cl)ccc23)c1 [10c, 6-Chloro-1-methyl-3-(m-tolyl)-1H-pyrrolo[2,3-b]pyridine]	19.4%	
COc1ccc(-c2cn(C)c3nc(Cl)ccc23)cc1 [10d, 6-Chloro-3-(4-methoxyphenyl)-1-methyl-1H-pyrrolo[2,3-b]pyridine]	56%	
Cn1cc(-c2ccc(F)cc2)c2ccc(Cl)nc21 [10e, 6-Chloro-3-(4-fluorophenyl)-1-methyl-1H-pyrrolo[2,3-b]pyridine]	38.3%	
Cn1cc(-c2cc(C(F)(F)F)cc(C(F)(F)F)c2)c2ccc(Cl)nc21 [10f, 3-(3,5-Bis(trifluoromethyl)phenyl)-6-chloro-1-methyl-1H-pyrrolo[2,3-b]pyridine]	48.3%	
Cn1cc(-c2ccc3c(c2)OCO3)c2ccc(Cl)nc21 [10h, 3-(Benzo[d][1,3]dioxol-5-yl)-6-chloro-1-methyl-1H-pyrrolo[2,3-b]pyridine]	54%	
COc1ccc(-c2ccc3c(-c4ccccc4)cn(C)c3n2)cc1 [11a, 6-(4-Methoxyphenyl)-1-methyl-3-phenyl-1H-pyrrolo[2,3-b]pyridine]	39.3%	fold increase in %ST inhibition compared to 10a ([1]; 10 μM dose): ~2 fold
Cc1ccc(-c2ccc3c(-c4ccccc4)cn(C)c3n2)cc1 [11b, 1-Methyl-3-phenyl-6-(p-tolyl)-1H-pyrrolo[2,3-b]pyridine]	51.7%	
Cn1cc(-c2ccccc2)c2ccc(-c3cc(C(F)(F)F)cc(C(F)(F)F)c3)nc21 [11c, 6-(3,5-Bis(trifluoromethyl)phenyl)-1-methyl-3-phenyl-1H-pyrrolo[2,3-b]pyridine]	36.4%	
COc1ccc(-c2ccc3c(-c4ccc(F)cc4F)cn(C)c3n2)cc1 [11d, 3-(2,4-Difluorophenyl)-6-(4-methoxyphenyl)-1-methyl-1H-pyrrolo[2,3-b]pyridine]	72%	
Cn1cc(-c2ccccc2)c2ccc(-c3ccsc3)nc21 [11e, 1-Methyl-3-phenyl-6-(thiophen-3-yl)-1H-pyrrolo[2,3-b]pyridine]	41.6%	
Cn1cc(-c2ccc3c(c2)OCO3)c2ccc(-c3ccncc3)nc21 [11f, 3-(Benzo[d][1,3]dioxol-5-yl)-1-methyl-6-(pyridin-4-yl)-1H-pyrrolo[2,3-b]pyridine]	71%	fold increase in %ST inhibition comparing 10h and 11f ([1]; 10 μM dose, versus 10h): ~1.3 fold; IC50 in TZM-bl [2]: minimal cytotoxicity
COc1ccc(Cn2cc(-c3ccsc3)c3ccc(-c4ccncc4)nc32)cc1 [12a, 1-(4-Methoxybenzyl)-6-(pyridin-4-yl)-3-(thiophen-3-yl)-1H-pyrrolo[2,3-b]pyridine]	15.9%	
COc1ccc(Cn2cc(-c3ccc4c(c3)OCO4)c3ccc(-c4ccc5ccccc5c4)nc32)cc1 [12b, 3-(Benzo[d][1,3]dioxol-5-yl)-1-(4-methoxybenzyl)-6-(naphthalen-2-yl)-1H-pyrrolo[2,3-b]pyridine]	24.1%	
Cc1nnc(C(=O)NC(C)(C)c2nc(C(=O)NCc3ccc(F)cc3)c(O)c(=O)n2C)o1 [RAL, Raltegravir, reference compound]	82%	
